Series [1] deals with dengue virus type 2. Kind of series: Antiviral activity against Dengue virus 2 Rega infected in African green monkey Vero cells assessed as reduction in viral yield after 4 days by qRT-PCR analysis. The class given is functional, organism-based. The settings on record: Dengue virus, Rega, Vero, 96 h. The essentials: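 Virus yield reduction in Vero cells (seeded 5×10^4/well). Next day infected with DENV (MOI 0.01) in assay medium (MEM, 2% FBS, 0.075% bicarbonate, 2 mM L-glutamine). After 1 h, input virus was removed and cells rinsed 3 times. Medium with 3- or 5-fold compound serial dilutions was then added. Incubation was 4 days (DENV-2, DENV-4) or 7 days (DENV-1, DENV-3). Supernatant viral RNA was measured by RT-qPCR, and EC50 obtained by logarithmic interpolation.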

The nature of series [2]: Cytotoxicity against African green monkey Vero cells assessed as cell growth inhibition after 4 days by MTS/PMS method. The settings on record: chlorocebus sabaeus, Vero cells. The class given is cell-based. The essentials:
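Cytotoxicity run as in the yield assay, but without virus. Vero cells (5×10^4/well) were exposed to 3- or 5-fold serial dilutions in MEM with 2% FBS. Viability was read by the MTS/PMS colorimetric method. CC50 was derived by logarithmic interpolation.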

Series [3] concerns Salmonella typhimurium. Description: Mutagenicity in Salmonella typhimurium in presence of human liver S9 fraction by Ames test. The class given is toxicity, organism-based. The settings on record: salmonella enterica subsp. enterica serovar typhimurium.
For series [4], the system named is Salmonella typhimurium. Kind of series: Mutagenicity in Salmonella typhimurium in absence of human liver S9 fraction by Ames test. The class given is toxicity, organism-based. The settings on record: salmonella enterica subsp. enterica serovar typhimurium. On the technique in general: The Ames test detects mutagens through reverse mutation in bacteria.
The nature of series [5]: Solubility of the compound in DMSO solution at pH 7.4. The settings on record: read-out: solubility. The class given is physicochemical. The essentials: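 Solubility measured at pH 7.4, starting from a DMSO solution.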
Series [6] can be described thus: Drug metabolism in human liver microsomes after 15 mins. The class given is ADME, microsome. The settings on record: liver microsomes, read-out: Drug metabolism. Put shortly: (§1)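 Percentage of compound metabolized after 15 min incubation with human or rat liver microsomes.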
For orientation: Liver microsomes are vesicles of endoplasmic reticulum, rich in cytochrome P450 enzymes.

Series [7] in a line: Drug metabolism in rat liver microsomes after 15 mins. The class given is ADME, microsome. The settings on record: liver microsomes, read-out: Drug metabolism. The essentials:
as §1

Converted amounts (≈) assume the structure as drawn. A value given as a limit tells only on which side of the number the result lay.

On to `COc1nc(NC(C(=O)c2c[nH]c3ccccc23)c2ccccc2)ns1` (configuration not stated), for which the EC50 (usually the midpoint of the concentration-response curve) in series [1] was found to be 3.3 µM. Moreover, in series [2], the CC50 (usually the concentration giving 50% cytotoxicity) at 96 h was 90 µM.
On to `CCOc1cc(NC(C(=O)c2c[nH]c3ccccc23)c2ccccc2)cc(OC)c1` (configuration not stated), for which the EC50 in series [1] was determined as 0.018 µM. Further, the half-maximal cytotoxic concentration (CC50) at 96 h in series [2] was 13 µM.
Regarding `COc1cccc(NC(C(=O)c2c[nH]c3ccccc23)c2cc3ccccn3n2)c1` (configuration not stated), in series [1], the concentration for a half-maximal effect (EC50) came to 0.028 µM. For the same molecule, the cytotoxic concentration (CC50) at 96 h in series [2] amounted to 26 µM.
Take `O=C(c1c[nH]c2ccccc12)C(NC1CCCC1)c1ccccc1` (configuration not stated): in series [1], the EC50 is 15 µM. The CC50 at 96 h in series [2] worked out at 86 µM.
The like results for `COc1cc(NC(C(=O)c2c[nH]c3ccc(CO)cc23)c2ccccc2)cc(OC)c1` (configuration not stated) were, in that order, 0.106 µM and 65 µM.
As for `COc1cccc(NC(C(=O)c2c[nH]c3cc(Cl)ccc23)c2ccccc2)c1` (configuration not stated), the concentration for a half-maximal effect (EC50) in series [1] is 0.013 µM. Further, in series [2], the CC50 at 96 h was found to be 13 µM.
Take `O=C(c1c[nH]c2ccccc12)C(Nc1cc(F)cc(F)c1)c1ccccc1` (configuration not stated): the 50% effective concentration (EC50) in series [1] stood at 1.7 µM. Besides, in series [2], the 50% cytotoxic concentration (CC50) at 96 h worked out at 23 µM.
`COc1cccc(NC(C(=O)c2c[nH]c3cc(OC)ccc23)c2ccccc2)c1` (configuration not stated): in series [1], the concentration giving a half-maximal response (EC50) stood at 0.043 µM. Also, the cytotoxic concentration (CC50) at 96 h in series [2] worked out at 13 µM.
As to `COc1cccc(NC(C(=O)c2c[nH]c3ccccc23)c2ccsc2)c1` (configuration not stated), the EC50 in series [1] was determined as 0.134 µM. In addition, the CC50 at 96 h in series [2] is 15 µM.
For the molecule `COc1cc(NC(C(=O)c2c[nH]c3ccccc23)c2ccccc2)cc(OCCN(C)C)c1` (configuration not stated), in series [1], the EC50 was determined as 1.7 µM. The CC50 at 96 h in series [2] was determined as 13 µM.
Turning to `COc1cccc(NC(C(=O)c2c[nH]c3ccccc23)c2ccccc2)c1` (configuration not stated), the concentration for a half-maximal effect (EC50) in series [1] worked out at 0.073 µM. Moreover, in series [2], the half-maximal cytotoxic concentration (CC50) at 96 h is 18 µM. The Activity entry in series [3] and in series [4] was “Non-Toxic” in each case.
With `COc1cccc(NC(C(=O)c2c[nH]c3ccccc23)c2cccc(C)c2)c1` (configuration not stated), the 50% effective concentration (EC50) in series [1] was 0.269 µM. For the same molecule, in series [2], the CC50 at 96 h worked out at 20 µM.
The like results for `COc1cc(NC(C(=O)c2c[nH]c3ccccc23)c2ccc(F)cc2)cc(OC)c1` (configuration not stated) were, in that order, 0.004 µM and 13 µM.
In the case of `COc1cc(NC(C(=O)c2c[nH]c3ccc(CCO)cc23)c2ccccc2)cc(OC)c1` (configuration not stated), the concentration for a half-maximal effect (EC50) in series [1] is 0.181 µM. For the same molecule, the half-maximal cytotoxic concentration (CC50) at 96 h in series [2] worked out at 56 µM.
Take `COc1cccc(NC(C(=O)c2c[nH]c3cccc(Cl)c23)c2ccccc2)c1` (configuration not stated): the 50% effective concentration (EC50) in series [1] amounted to 0.024 µM. Moreover, the half-maximal cytotoxic concentration (CC50) at 96 h in series [2] amounted to 18 µM.
Regarding `COc1cc(CO)cc(NC(C(=O)c2c[nH]c3ccccc23)c2ccccc2)c1` (configuration not stated), the EC50 in series [1] turned out to be 0.065 µM. Besides, the CC50 at 96 h in series [2] was 71 µM. In addition, the solubility – broadly, how much of the substance goes into solution per volume – in series [5] turned out to be 50 µM (≈ 19.3 µg/mL). The metabolised at 0.25 h in series [6] is 18%; in series [7], 85%.
As for `COc1ccnc(NC(C(=O)c2c[nH]c3ccccc23)c2ccccc2)c1` (configuration not stated), the EC50 in series [1] worked out at 6.3 µM. The CC50 at 96 h in series [2] is 95 µM.
Take `COc1cccc(NC(C(=O)c2c[nH]c3ccccc23)c2ccc3nccnc3c2)c1` (configuration not stated): the EC50 in series [1] worked out at 1.2 µM. Moreover, the CC50 at 96 h in series [2] is 19 µM.
The like results for `O=C(c1c[nH]c2ccccc12)C(Nc1ccc2[nH]c(=O)oc2c1)c1ccccc1` (configuration not stated) were, in that order, 6.1 µM and 15 µM.
On to `COc1cccc(NC(C(=O)c2c[nH]c3ccccc23)c2ccc(C#N)cc2)c1` (configuration not stated), for which, in series [1], the EC50 worked out at 0.041 µM. For the same molecule, the CC50 at 96 h in series [2] turned out to be 14 µM.
With `COc1cc(NC(C(=O)c2c[nH]c3cccc(CO)c23)c2ccccc2)cc(OC)c1` (configuration not stated), the EC50 in series [1] was 0.288 µM. In addition, in series [2], the half-maximal cytotoxic concentration (CC50) at 96 h was found to be 71 µM.
`COc1cccc(NC(C(=O)c2c[nH]c3c(C)cccc23)c2ccccc2)c1` (configuration not stated): the concentration for a half-maximal effect (EC50) in series [1] worked out at 0.051 µM. Further, the CC50 at 96 h in series [2] is > 135 µM.
Taken in the same sequence, the figures for `COc1cccc(NC(C(=O)c2c[nH]c3ccccc23)c2ccncc2)c1` (configuration not stated) were 0.138 µM and 16 µM.
Taken in the same sequence, the figures for `COc1cc(NC(C(=O)c2c[nH]c3cccc(CCCO)c23)c2ccccc2)cc(OC)c1` (configuration not stated) were 1.4 µM and 55 µM.
For the molecule `COc1cc(F)cc(NC(C(=O)c2c[nH]c3ccccc23)c2ccccc2)c1` (configuration not stated), in series [1], the EC50 came to 0.02 µM. Further, in series [2], the 50% cytotoxic concentration (CC50) at 96 h was found to be 22 µM.
Turning to `N#Cc1cccc(NC(C(=O)c2c[nH]c3ccccc23)c2ccccc2)c1` (configuration not stated), the EC50 in series [1] was 2.1 µM. Also, the 50% cytotoxic concentration (CC50) at 96 h in series [2] was 14 µM.

The values are drawn from ChEMBL document CHEMBL4196174, “Discovery of Indole Derivatives as Novel and Potent Dengue Virus Inhibitors” (J Med Chem, 2018).
